Assay results taken from ChEMBL document CHEMBL5724801, “EUbOPEN Chemogenomics Library - Multiplex” (2024).
Several values for one entry are separate records, joined by “and”; a condition that tells them apart may be missing. Equal entries are not always repeated.

Tested on: HEK-293T
Assay: Multiplex assay against HEK293T
Type: toxicity, cell-based
Conditions: human
Method in brief: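 With compound added, live cells were imaged on a CQ1 microscope at 37°C and 5% CO2; staining with Hoechst33342, BioTracker Green Microtubule Cytoskeleton Dye, MitoTracker Red and Annexin V Alexa Fluor 680 had been done at seeding. The CellPathfinder machine-learning gating scheme split cells into Hoechst high-intensity objects or normal cells, normal cells into healthy, pyknosed or fragmented nuclei, and pyknosed cells into mitotic or apoptotic. The tubulin, mitochondrial-mass and membrane-permeability phenotypes are per cents of healthy-nucleus cells.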

[1] = 12 h, 1 µM, compound concentration 1 uM
[2] = 12 h, 10 µM, compound concentration 10 uM
[3] = 24 h, 1 µM, compound concentration 1 uM
[4] = 24 h, 10 µM, compound concentration 10 uM
[5] = 48 h, 1 µM, compound concentration 1 uM
[6] = 48 h, 10 µM, compound concentration 10 uM

In the case of CC(C)C[C@H](NC(=O)c1cc2ccccc2s1)C(=O)N1CCN(C(=O)[C@H](CO)NS(=O)(=O)c2ccc(Cl)cc2Cl)CC1, the “Population Apoptotic (%)” value [1] is reported as 10.07% and 13.45%, the “Population Fragmented Nuclei (%)” value [1] is reported as 3.47% and 8.64% and the “Population Healthy Nuclei (%)” value [1] is reported as 52.68% and 17.9%. For the same compound, the “Population Hoechst High Intensity Objects (%)” value [1] was 0.31% and 0%, the “Population Membrane Permeable-Phenotype (%)” value [1] was 1.8% and 0% and the “Population Mitochondria Different-Phenotype (%)” value [1] was 37.13% and 31.03%. For the same compound, the “Population Mitotic Cells (%)” value [1] was 89.93% and 86.55%, the “Population Normal (%)” value [1] was 99.69% and 100% and the “Population Pyknosed Nuclei (%)” value [1] was 43.85% and 73.46%. The “Population Tubulin-Different-Phenotype (%)” value [1] was 16.17% and 48.28%, the “Total Cell Count” value [1] was 318 and 162 and the “Population Apoptotic (%)” value [2] was 19.05% and 16.13%. For the same compound, the “Population Fragmented Nuclei (%)” value [2] was 2.43% and 2.16%, the “Population Hoechst High Intensity Objects (%)” value [2] was 0.69% and 0% and the “Population Membrane Permeable-Phenotype (%)” value [2] was 0.88% and 0%. The “Population Mitotic Cells (%)” value [2] was 80.95% and 83.87%, the “Population Normal (%)” value [2] was 99.31% and 100% and the “Population Pyknosed Nuclei (%)” value [2] was 58.33% and 89.21%. For the same compound, the “Population Tubulin-Different-Phenotype (%)” value [2] was 87.61% and 58.33%, the “Total Cell Count” value [2] was 290 and 139 and the “Population Apoptotic (%)” value [3] was 16.78% and 26.05%. For the same compound, the “Population Fragmented Nuclei (%)” value [3] was 1.48% and 4.6%, the “Population Healthy Nuclei (%)” value [3] was 67.09% and 27.01% and the “Population Hoechst High Intensity Objects (%)” value [3] was 0%. For the same compound, the “Population Membrane Permeable-Phenotype (%)” value [3] was 2.83% and 2.13%, the “Population Mitochondria Different-Phenotype (%)” value [3] was 27.67% and 38.3% and the “Population Mitotic Cells (%)” value [3] was 83.22% and 73.95%. The “Population Normal (%)” value [3] was 100%, the “Population Pyknosed Nuclei (%)” value [3] was 31.43% and 68.39% and the “Population Tubulin-Different-Phenotype (%)” value [3] was 38.68% and 19.15%. For the same compound, the “Total Cell Count” value [3] was 474 and 174, the “Population Apoptotic (%)” value [4] was 47.8% and 42.62% and the “Population Fragmented Nuclei (%)” value [4] was 3.25% and 4.03%. The “Population Hoechst High Intensity Objects (%)” value [4] was 0.65% and 0%, the “Population Membrane Permeable-Phenotype (%)” value [4] was 0% and 4.76% and the “Population Mitochondria Different-Phenotype (%)” value [4] was 74.82% and 42.86%. For the same compound, the “Population Mitotic Cells (%)” value [4] was 52.2% and 57.38%, the “Population Normal (%)” value [4] was 99.35% and 100% and the “Population Pyknosed Nuclei (%)” value [4] was 51.62% and 81.88%. The “Population Tubulin-Different-Phenotype (%)” value [4] was 100% and 90.48%, the “Total Cell Count” value [4] was 310 and 149 and the “Population Apoptotic (%)” value [5] was 11.27% and 26%. The “Population Fragmented Nuclei (%)” value [5] was 1.67% and 1.87%, the “Population Healthy Nuclei (%)” value [5] was 84.35% and 51.4% and the “Population Hoechst High Intensity Objects (%)” value [5] was 0.1% and 0.47%. For the same compound, the “Population Membrane Permeable-Phenotype (%)” value [5] was 6.07% and 4.55%, the “Population Mitochondria Different-Phenotype (%)” value [5] was 35.82% and 54.55% and the “Population Mitotic Cells (%)” value [5] was 88.73% and 74%. The “Population Normal (%)” value [5] was 99.9% and 99.53%, the “Population Apoptotic (%)” value [6] was 55.17% and 79.57% and the “Population Fragmented Nuclei (%)” value [6] was 2.27% and 2.56%. The “Population Healthy Nuclei (%)” value [6] was 64.87% and 37.82%, the “Population Hoechst High Intensity Objects (%)” value [6] was 0.28% and 0% and the “Population Membrane Permeable-Phenotype (%)” value [6] was 1.31% and 1.69%. For the same compound, the “Population Mitochondria Different-Phenotype (%)” value [6] was 97.38% and 91.53%, the “Population Mitotic Cells (%)” value [6] was 44.83% and 20.43% and the “Population Normal (%)” value [6] was 99.72% and 100%. The “Population Pyknosed Nuclei (%)” value [6] was 32.86% and 59.62%, the “Population Tubulin-Different-Phenotype (%)” value [6] was 94.32% and 98.31% and the “Total Cell Count” value [6] was 354 and 156.

For Cl.Clc1ccc2nsnc2c1NC1=NCCN1 [TIZANIDINE HYDROCHLORIDE], the “Population Apoptotic (%)” value [1] was 39% and 44%, the “Population Fragmented Nuclei (%)” value [1] was 9% and 2% and the “Population Healthy Nuclei (%)” value [1] was 80% and 83%. For the same compound, the “Population Hoechst High Intensity Objects (%)” value [1] was 8% and 9%, the “Population Membrane Permeable-Phenotype (%)” value [1] was 0% and the “Population Mitochondria Different-Phenotype (%)” value [1] was 36% and 62%. For the same compound, the “Population Mitotic Cells (%)” value [1] was 60% and 55%, the “Population Normal (%)” value [1] was 91% and 90% and the “Population Pyknosed Nuclei (%)” value [1] was 9% and 13%. The “Population Tubulin-Different-Phenotype (%)” value [1] was 26% and 20%, the “Total Cell Count” value [1] was 474 and 373 and the “Population Apoptotic (%)” value [2] was 30% and 46%. For the same compound, the “Population Fragmented Nuclei (%)” value [2] was 9% and 7%, the “Population Healthy Nuclei (%)” value [2] was 80% and 79% and the “Population Hoechst High Intensity Objects (%)” value [2] was 6% and 4%. The “Population Membrane Permeable-Phenotype (%)” value [2] was 0%, the “Population Mitochondria Different-Phenotype (%)” value [2] was 45% and 67% and the “Population Mitotic Cells (%)” value [2] was 70% and 53%. For the same compound, the “Population Normal (%)” value [2] was 93% and 95%, the “Population Pyknosed Nuclei (%)” value [2] was 9% and 13% and the “Population Tubulin-Different-Phenotype (%)” value [2] was 32% and 27%. For the same compound, the “Total Cell Count” value [2] was 450 and 343, the “Population Apoptotic (%)” value [3] was 32% and 45% and the “Population Fragmented Nuclei (%)” value [3] was 11% and 10%. The “Population Healthy Nuclei (%)” value [3] was 79% and 80%, the “Population Hoechst High Intensity Objects (%)” value [3] was 4% and 5% and the “Population Membrane Permeable-Phenotype (%)” value [3] was 0%. For the same compound, the “Population Mitochondria Different-Phenotype (%)” value [3] was 20% and 38%, the “Population Mitotic Cells (%)” value [3] was 67% and 54% and the “Population Normal (%)” value [3] was 95% and 94%. The “Population Pyknosed Nuclei (%)” value [3] was 8%, the “Population Tubulin-Different-Phenotype (%)” value [3] was 17% and 15% and the “Total Cell Count” value [3] was 597 and 434. For the same compound, the “Population Apoptotic (%)” value [4] was 32% and 29%, the “Population Fragmented Nuclei (%)” value [4] was 11% and 10% and the “Population Healthy Nuclei (%)” value [4] was 78% and 81%. The “Population Hoechst High Intensity Objects (%)” value [4] was 5% and 6%, the “Population Membrane Permeable-Phenotype (%)” value [4] was 1% and 0% and the “Population Mitochondria Different-Phenotype (%)” value [4] was 23% and 46%. The “Population Mitotic Cells (%)” value [4] was 67% and 70%, the “Population Normal (%)” value [4] was 94% and 93% and the “Population Pyknosed Nuclei (%)” value [4] was 9% and 7%. For the same compound, the “Population Tubulin-Different-Phenotype (%)” value [4] was 18%, the “Total Cell Count” value [4] was 621 and 443 and the “Population Apoptotic (%)” value [5] was 17% and 33%. The “Population Fragmented Nuclei (%)” value [5] was 16% and 14%, the “Population Healthy Nuclei (%)” value [5] was 77% and 79% and the “Population Hoechst High Intensity Objects (%)” value [5] was 2% and 3%. For the same compound, the “Population Membrane Permeable-Phenotype (%)” value [5] was 3% and 1%, the “Population Mitochondria Different-Phenotype (%)” value [5] was 13% and 19% and the “Population Mitotic Cells (%)” value [5] was 82% and 66%. The “Population Normal (%)” value [5] was 97% and 96%, the “Population Pyknosed Nuclei (%)” value [5] was 6% and the “Population Tubulin-Different-Phenotype (%)” value [5] was 10% and 7%. The “Total Cell Count” value [5] was 1005 and 661, the “Population Apoptotic (%)” value [6] was 24% and 25% and the “Population Fragmented Nuclei (%)” value [6] was 19% and 13%. The “Population Healthy Nuclei (%)” value [6] was 74% and 81%, the “Population Hoechst High Intensity Objects (%)” value [6] was 3% and 5% and the “Population Membrane Permeable-Phenotype (%)” value [6] was 1%. For the same compound, the “Population Mitochondria Different-Phenotype (%)” value [6] was 13% and 23%, the “Population Mitotic Cells (%)” value [6] was 75% and the “Population Normal (%)” value [6] was 96% and 94%. For the same compound, the “Population Pyknosed Nuclei (%)” value [6] was 5% and 4%, the “Population Tubulin-Different-Phenotype (%)” value [6] was 10% and 19% and the “Total Cell Count” value [6] was 995 and 600.
